Calls of active or inactive are those of the source. The calls are words filed in the database; no cut-off is given here.
Key:
HL-60 = test: Concentration inhibiting the differentiation-inducing activity of all-trans-retinoic acid (ATRA)(1*10e-8M) in human promyelocytic leukemia cells; assay type: functional, cell-based
Method in brief: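 HL-60 cells at 1 × 10^5 cells/mL, 1 mL/well, exposed to ATRA (1.0 × 10^-8 M) plus graded test compound concentrations; 5 days in 5% CO2/air. Cells stained with FITC anti-CD11b, fixed in 0.2% paraformaldehyde, and analysed by flow cytometry for % CD11b-positive cells. IC50 read from activity vs log compound concentration plots; mean of two experiments.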

[1] = The concentration required to inhibit the binding of [3H]ATRA to retinoic acid receptor in human promyelocytic leukemia cells
Homo sapiens = species: Homo sapiens; test: Differentiation-inducing activity of the compound. ED1/3 value was obtained from the percentage of the differentiated cells (CD11b-positive cells); No activity at concentrations below 3.0e-6M; assay type: functional
[2] = Differentiation-inducing activity of the compound. ED1/3 value was obtained from the percentage of the differentiated cells (CD11b-positive cells).; assay type: functional, Homo sapiens
Method in brief: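 Human promyelocytic leukemia HL-60 cells were exposed to compound alone and scored for differentiation toward mature granulocytes. The read-out was the percentage of CD11b-positive (differentiated) cells, and ED1/3 was derived from these percentages. Activity was judged at concentrations below 3.0 × 10^-6 M. Values are the mean of two experiments.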

Row | Compound | IC50 (HL-60) | IC50 [1] | ED1/3 (Homo sapiens) | ED1/3 [2]
1 | CC1(C)CCC(C)(C)c2cc3c(cc21)CCc1c(-c2ccc(C(=O)O)cc2)cn(CCc2ccccn2)c1-3 | 1300 nM | 16 nM | – | –
2 | CC1(C)CCC(C)(C)c2cc3c(cc21)CCc1c(-c2ccc(C(=O)O)cc2)cn(Cc2ccncc2)c1-3 | 84 nM | 2.3 nM | – | –
3 | CC1(C)CCC(C)(C)c2cc3c(cc21)CCc1c(-c2ccc(C(=O)O)cc2)cn(Cc2cccs2)c1-3 | 540 nM | 4.5 nM | – | –
4 | CC1(C)CCC(C)(C)c2cc3c(cc21)SCc1c(-c2ccc(C(=O)O)cc2)cn(Cc2cccnc2)c1-3 | 5.6 nM | 0.16 nM | – | –
5 | CC1(C)CCSc2cc3c(cc21)CCc1c(-c2ccc(C(=O)O)cc2)cn(Cc2cccnc2)c1-3 | 1100 nM | 13 nM | – | –
6 | CC1(C)CCOc2cc3c(cc21)CCc1c(-c2ccc(C(=O)O)cc2)cn(Cc2cccnc2)c1-3 | 1600 nM | > 50 nM | – | –
7 | CC(C)Oc1cc2c(cc1Cl)CCc1c(-c3ccc(C(=O)O)cc3)cn(Cc3cccnc3)c1-2 | 230 nM | 2.9 nM | – | –
8 | CC1(C)CCC(C)(C)c2cc(-c3cc(-c4ccc(C(=O)O)cc4)[nH]n3)ccc21 | – | 19 nM | – | 900 pM
9 | CC1(C)Cc2c(-c3ccc(C(=O)O)cc3)cn(Cc3cccnc3)c2-c2cc3c(cc21)C(C)(C)CCC3(C)C | 1000 nM | > 50 nM | – | –
10 | CC1(C)CCC(C)(C)c2cc3c(cc21)CCCc1c(-c2ccc(C(=O)O)cc2)cn(Cc2cccnc2)c1-3 | 78 nM | 4.7 nM | – | –
11 | CC1(C)CCC(C)(C)c2cc3c(cc21)OCc1c(-c2ccc(C(=O)O)cc2)cn(Cc2cccnc2)c1-3 | 100 nM | 19 nM | – | –
12 | CC1(C)CCC(C)(C)c2cc3c(ccc4c(-c5ccc(C(=O)O)cc5)cn(Cc5cccnc5)c43)cc21 | 77 nM | 11 nM | – | –
13 | CC(C)Oc1cc2c(cc1-c1ccccc1)CCc1c(-c3ccc(C(=O)O)cc3)cn(Cc3cccnc3)c1-2 | 300 nM | 30 nM | – | –
14 | COc1cc2c(cc1C(C)C)CCc1c(-c3ccc(C(=O)O)cc3)cn(Cc3cccnc3)c1-2 | 170 nM | 22 nM | – | –
15 | CC1(C)CCC(C)(C)c2cc3c(cc21)CCc1c(-c2ccc(C(=O)O)cc2)cn(Cc2ccccn2)c1-3 | 17 nM | 0.14 nM | – | –
16 | CC1=C(/C=C/C(C)=C/C=C/C(C)=C/C(=O)O)C(C)(C)CCC1 [TRETINOIN] | – | 0.63 nM | – | 340 pM
17 | CC1(C)CCC(C)(C)c2cc3c(cc21)CCc1c(-c2ccc(C(=O)O)cc2)cn(Cc2ccccc2)c1-3 | 210 nM | 1.2 nM | – | –
18 | Cc1cc2c(cc1OC(C)C)-c1c(c(-c3ccc(C(=O)O)cc3)cn1Cc1cccnc1)CC2 | 37 nM | 3.7 nM | – | –
19 | CC1(C)CCC(C)(C)c2cc3c(cc21)CCc1c(-c2ccc(C(=O)O)cc2)cn(CC24CC5CC(CC(C5)C2)C4)c1-3 | > 3000 nM | > 50 nM | – | –
20 | CC1(C)CCC(C)(C)c2cc3c(cc21)CCc1c(-c2ccc(C(=O)O)cc2)cn(Cc2cccnc2)c1-3 | 4.9 nM | 0.34 nM | – | –
21 | CC(C)Oc1cc2c(cc1C(C)C)CCc1c(-c3ccc(C(=O)O)cc3)cn(Cc3cccnc3)c1-2 | 69 nM | 0.97 nM | – | –

More lines, main results first:

Row | IC50 (HL-60) | IC50 [1] | Compound | ED1/3 (Homo sapiens) | ED1/3 [2]
22 | 33 nM | 0.59 nM | CC1(C)CCC(C)(C)c2cc3c(cc21)CCc1c(-c2ccc(C(=O)O)cc2)cn(-c2cccnc2)c1-3 | – | –
23 | 520 nM | 19 nM | CCCCCn1cc(-c2ccc(C(=O)O)cc2)c2c1-c1cc3c(cc1CC2)C(C)(C)CCC3(C)C | – | –
24 | 51 nM | 3.4 nM | CC1(C)CCC(C)(C)c2cc3c(cc21)CCc1c(-c2ccc(C(=O)O)cc2)cn(Cc2ccco2)c1-3 | – | –
25 | 650 nM | 5.6 nM | COc1ccncc1-n1cc(-c2ccc(C(=O)O)cc2)c2c1-c1cc3c(cc1CC2)C(C)(C)CCC3(C)C | – | –
26 | – | 17 nM | CC1(C)CCC(C)(C)c2cc3c(cc21)CCc1c(-c2ccc(C(=O)O)cc2)n[nH]c1-3 | inactive | –
27 | – | 80 nM | Cn1nc2c(c1-c1ccc(C(=O)O)cc1)CCc1cc3c(cc1-2)C(C)(C)CCC3(C)C | inactive | –
28 | 300 nM | > 50 nM | CC1(C)CCC(C)(C)c2cc3c(cc21)CCc1c(-c2ccc(C(=O)O)cc2)coc1-3 | – | –
29 | > 3000 nM | > 50 nM | CC1(C)CCC(C)(C)c2cc3c(cc21)CCc1c(-c2ccc(C(=O)O)cc2)ccnc1-3 | – | –
30 | 360 nM | 14 nM | CC1(C)CCC(C)(C)c2cc3c(cc21)CCc1c(-c2ccc(C(=O)O)cc2)cn(C2CC2)c1-3 | – | –
31 | 490 nM | 3.2 nM | CC1(C)CCC(C)(C)c2cc3c(cc21)CCc1c(-c2ccc(C(=O)O)cc2)cn(-c2cnccc2Cl)c1-3 | – | –
32 | > 3000 nM | 32 nM | CC1(C)CCC(C)(C)c2cc3c(cc21)CCc1c(-c2ccc(C(=O)O)cc2)c[nH]c1-3 | – | –
33 | 1.3 nM | 0.91 nM | CC1(C)CCC(C)(C)c2cc3c(cc21)CCc1c(-c2ccc(C(=O)O)cc2)nn(Cc2cccnc2)c1-3 | – | –
34 | 200 nM | > 50 nM | Cn1cc(-c2ccc(C(=O)O)cc2)c2c1-c1cc3c(cc1CC2)C(C)(C)CCC3(C)C | – | –
35 | 56 nM | 1.5 nM | CC1(C)CCC(C)(C)c2cc3c(cc21)CCc1c(-c2ccc(C(=O)O)cc2)nn(Cc2ccccc2)c1-3 | – | –
36 | 2400 nM | > 5 nM | CC1(C)CCC(C)(C)c2cc3c(cc21)CCc1c(-c2ccc(C(=O)O)cc2)csc1-3 | – | –
37 | – | 16 nM | Cn1nc(-c2ccc(C(=O)O)cc2)c2c1-c1cc3c(cc1CC2)C(C)(C)CCC3(C)C | inactive | –
38 | > 3000 nM | > 50 nM | CC1(C)CCC(C)(C)c2cc3c(cc21)CCc1c(-c2ccc(C(=O)O)cc2)cnnc1-3 | – | –
